We go through one molecule from publication PMC4070457 (Drugs in R&D, 2014).

A value given as a limit tells only on which side of the number the result lay.

For data set [1] the following is noted: oral 20 mg/kg, acyl carbon radiolabelled FA; cited from earlier work.
Data set [2] can be described thus: Tolerability / toxicity observation during the pharmacokinetic studies. It counts as in vivo, Sprague-Dawley rats. Summed up:
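Male Sprague-Dawley rats with jugular catheters were watched for toxic signs, including chromodacryorrhea, while on the pharmacokinetic study. Nine rats each received 25 mg/kg IV and 25 mg/kg PO (gavage) in saline, with sampling to 8 h. Separate IV dosing was at 10, 25 and 75 mg/kg. Animals were killed in a CO2 chamber after each study.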

The conditions of data set [3]: cited from earlier work.
The subject of another data set is HNSCC. The settings on record: oral dose of 25 mg/kg per day; cited from earlier work.
Data set [4] in a line: Pharmacokinetics of FA after IV and oral. It counts as in vivo, Sprague-Dawley rats. The settings on record: for clearance: Sprague-Dawley, rat, serum, iv.
For data set [5] the following is noted: cited from earlier work. The source holds these as a separate data set.

In the case of `CCCCc1ccc(C(=O)O)nc1` [fusaric acid, 5-butlypicolinic acid], the “calculated FA concentration at peak radioactivity” value in data set [1] is recorded as 42 ± 7.4 µg/mL. Moreover, in data set [2] (25 mg/kg IV and PO, nine animals), the “Toxicity (i.e., chromodacyrea)” value was “not observed”. For the same molecule, the adverse effects entry in data set [2] (IV doses of 10, 25, and 75 mg/kg) was “no adverse effects observed”. Further, in data set [3], the “dose at which adverse effects were observed” value is 100 mg/kg. Moreover, in the data set with HNSCC, the “efficacy toward HNSCC” value is on record as “efficacious”. For the same molecule, in data set [4] (25 mg/kg IV or PO, all animals), the “time until FA serum concentration fell below the lower limit of quantitation (10 µM)” value is no more than 4 h. In data set [4] (25 mg/kg oral, average), the “Vd (apparent volume of distribution)” value was 182 ± 27 mL. Also, the clearance is 0.783 mL/min in data set [4] (10 mg/kg, 10 mg/kg IV) and 1.35 mL/min in data set [4] (25 mg/kg, 25 mg/kg IV). The “FA excreted unchanged in the urine” value in data set [5] is listed as less than 5%.
